Assay [1] relates to 5637. The assay is described as follows: Cytotoxic activity against human 5637 cell line at 20 uM expressed as percent growth value. It is filed as functional. The method in brief:
(§1)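 Cells in RPMI-1640 with 10% FCS were seeded (1000 cells/well; KYSE-510 500, LCLC-103H 250), then exposed 24 h later for 96 h. Read-out was crystal violet staining of glutaraldehyde-fixed cells at OD 570 nm. Growth (%) = (OD treated − OD at drug addition)/(OD control − OD at drug addition) × 100.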

For assay [2], the system named is KYSE-70 cell line. The assay is described as follows: Cytotoxic activity against human KYSE-70 cell line at 20 uM expressed as percent growth value. The assay is classed as functional. The method in brief: as §1
For assay [3], the system named is SISO. The assay is described as follows: Cytotoxic activity against human SISO cell line at 20 uM. It is filed as functional. In outline:
as §1

The subject of assay [4] is 5637. Kind of assay: Growth inhibition against human 5637 cell lines. Conditions: Homo sapiens. The assay is classed as functional, cell-based. In outline: (§2)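 Cells were grown in RPMI-1640 with 2 g/L NaHCO3 and 10% FCS at 37 °C in 5% CO2, seeded at 1000 cells/well, and dosed 24 h later at five geometric dilutions for 96 h of continuous exposure. Cells were then glutaraldehyde-fixed and stained with crystal violet, with OD read at 570 nm. IC50 was taken from the dose–response data.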

Assay [5] relates to DAN-G. The assay is described as follows: Growth inhibition against human DAN-G cell lines. It is filed as functional, cell-based. Conditions: Homo sapiens, DAN-G. The method in brief: as §2
In assay [6] the test system is KYSE-70 cell line. The assay is described as follows: Growth inhibition against human KYSE-70 cell lines. It is filed as functional, cell-based. The note with it: Homo sapiens, KYSE-70. The method in brief: as §2
Assay [7] concerns MCF7. The assay is described as follows: Growth inhibition against human MCF-7 cell lines. The assay is classed as functional, cell-based. Conditions: Homo sapiens, MCF7. In outline:
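MCF-7 was cultured in RPMI-1640 with 2 g/L NaHCO3, 10% FCS, 1 mM pyruvate, MEM salts and amino acids. Plating was 1000 cells/well, then after 24 h, 96 h of continuous exposure at five geometric dilutions. Crystal violet staining of glutaraldehyde-fixed cells was read at 570 nm, and IC50 was derived from the dose–response data.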

Assay [8] concerns LCLC-103H cell line. Kind of assay: Growth inhibition against human LCLC-103H cell lines. The assay is classed as functional, cell-based. The note with it: Homo sapiens, LCLC-103H. In outline:
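LCLC-103H cells were grown in RPMI-1640 with 2 g/L NaHCO3 and 10% FCS (5% CO2, 37 °C) and plated at 250 cells/well. After 24 h, five geometric dilutions were applied continuously for 96 h. Fixation was with glutaraldehyde, followed by crystal violet staining and OD at 570 nm. IC50 came from the dose–response curves.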

Assay [9] relates to RT-4. The assay is described as follows: Growth inhibition against human RT-4 cell lines. The assay is classed as functional, cell-based. Conditions: Homo sapiens, RT-4. The method in brief:
as §2

Assay [10] deals with SISO. Kind of assay: Growth inhibition against human SISO cell lines. The assay is classed as functional, cell-based. Conditions: Homo sapiens, SISO. The method in brief:
as §2

Assay [11] has as its system TERT-RPE1. Kind of assay: Compound was tested for growth inhibition against human h-TERTRPE1 cell lines. The note with it: Homo sapiens, RPE-1. The assay is classed as functional, cell-based. In outline:
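The noncancerous hTERT-immortalized epithelial line h-TERT-RPE1 was grown in DMEM/F-12 with 2 g/L NaHCO3 and 10% FCS (37 °C, 5% CO2) and seeded at 1000 cells/well. Substance was added 24 h later at five geometric dilutions for 96 h continuously. The read-out was crystal violet staining after glutaraldehyde fixation, OD 570 nm, with IC50 from dose–response.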

Assay [12] deals with KYSE-510. The assay is described as follows: Cytotoxic activity against human KYSE-510 cell line at 20 uM expressed as percent growth value. The assay is classed as functional. The method in brief:
as §1

Assay [13] deals with LCLC-103H cell line. Kind of assay: Cytotoxic activity against human LCLC-103H cell line at 20 uM expressed as percent growth value. It is filed as functional. In outline: as §1
Assay [14] has as its system RT-112. The assay is described as follows: Growth inhibition against human RT-112 cell lines. The assay is classed as functional, cell-based. The note with it: Homo sapiens, RT-112. The method in brief: as §2
Assay [15] has as its system YAPC. Kind of assay: Compound was tested for growth inhibition against human YAPC cell lines. It is filed as functional, cell-based. Conditions: Homo sapiens, YAPC. The method in brief:
as §2

Assay [16] has as its system KYSE-520 cell line. The assay is described as follows: Growth inhibition against human KYSE-520 cell lines. It is filed as functional, cell-based. Conditions: Homo sapiens, KYSE-520. The method in brief: as §2
Assay [17] concerns KYSE-510 (human). Kind of assay: Growth inhibition against human KYSE-510 cell lines. Conditions: Homo sapiens, KYSE-510.

With `CN(C)c1ccc(/C=C(\C#N)c2nc3ccccc3[nH]2)cc1`, the Activity in assay [1] stood at 61.1; in assay [2], 124.4; in [3], 95.
Consider `C/C(=C\c1ccc([N+](=O)[O-])s1)c1nc2ccccc2[nH]1`, for which the results for the Activity in assay [1], in assay [2] and in assay [3] were 0.5, 2.4 and -1.3, respectively. In addition, the IC50 is 3.65 µM in assay [4]; 3.73 µM in assay [5]; 5.11 µM in [6]; 2.97 µM in assay [7]; 440 nM in [8]; 4.67 µM in [9]. Further, the IC50 in [10] was 3.28 µM.
As to `N#C/C(=C\c1ccc(C(F)(F)F)cc1)c1nc2ccccc2[nH]1`, the Activity worked out at 34.4 in assay [1], 69.7 in assay [2] and 61.8 in assay [3]. Further, the IC50 in assay [4] amounted to 12.2 µM; in [5], 17.6 µM; in [6], 15.6 µM; in [7], 9.11 µM; in [8] it was 1600 nM; in assay [9], 16.3 µM. This compound displayed an IC50 in assay [10] of 14 µM.
`N#C/C(=C\c1ccc(OC(F)(F)F)cc1)c1nc2ccccc2[nH]1`: the Activity was found to be 66 in [1], 96.7 in [2] and 71.7 in assay [3].
In the same order, the values of `N#C/C(=C\c1ccco1)c1nc2ccccc2[nH]1` are 86.1, 56.6 and 106.1.
Consider `N#C/C(=C\c1cccs1)c1nc2ccccc2[nH]1`, for which the values for the Activity in assay [1], in assay [2] and in assay [3] were 49.3, 30.8 and 82.4, respectively. Further, the IC50 in assay [4] stood at 17.8 µM; in assay [5] it was 15 µM; in [6] it was 8.78 µM; in assay [7], 11.2 µM; in assay [8] it was 2500 nM; in assay [9] it was 14.6 µM. Also, in assay [10], 25.9 µM corresponded to half-maximal inhibition (IC50).
Regarding `N#C/C(=C\c1ccc(C#N)cc1)c1nc2ccccc2[nH]1`, the Activity in assay [1] is listed as 75.6; in [2] it was 99.3; in assay [3], 99.2.
In the case of `N#C/C(=C\c1cccc([N+](=O)[O-])c1)c1nc2ccccc2[nH]1`, the Activity in assay [1] was 14.4; in assay [2] it was 55.4; in assay [3], 54.2. For the same compound, the IC50 in assay [4] stood at 15.2 µM; in assay [5], 15.8 µM; in assay [6] it was 22.5 µM; in assay [7], 16.4 µM; in [8], 1130 nM; in assay [9], 7.68 µM. This compound also came in with a half-inhibitory concentration (IC50) in [10] of 30.9 µM.
Consider `O=[N+]([O-])c1ccc(/C=C/c2nc3ccccc3[nH]2)s1`, for which the figures for the Activity in assay [1], in [2] and in [3] were 0, 0.7 and -1.8, respectively. Further, the IC50 was found to be 0.27 µM in assay [4], 560 nM in assay [8], 0.89 µM in assay [9] and 210 nM in assay [11].
For the compound `N#C/C(=C\c1ccc([N+](=O)[O-])s1)c1n[nH]c(Cc2ccccc2)n1`, the IC50 amounted to 0.32 µM in [4]; 0.5 µM in [5]; 0.42 µM in assay [6]; 0.42 µM in assay [7]; 310 nM in assay [8]; 650 nM in assay [14]. Besides, the IC50 was 0.59 µM in assay [9]; 0.78 µM in assay [10]; 510 nM in [11]; 360 nM in [15]; 290 nM in assay [16]; 530 nM in assay [17]. The Activity in assay [12] is -21.3; in [13], -8.4; in assay [3], -8.7.
On to `N#C/C(=C\c1ccc([N+](=O)[O-])cc1)c1nc2ccccc2[nH]1`, for which the Activity in assay [1] was 73.9; in [2], 88; in assay [3], 99.2.
With `COc1ccc(/C=C(\C#N)c2nc3ccccc3[nH]2)cc1`, the Activity in assay [1] is 64.9; in assay [2] it was 75.8; in assay [3] it was 72.1.

Source of the values: ChEMBL document CHEMBL1148342, “Synthesis, X-ray crystal structures, stabilities, and in vitro cytotoxic activities of new heteroarylacrylonitriles” (J Med Chem, 2004).
